Active and inactive are the calls of the source. Where only a bound is given, the exact number is not on record here.

For series [1], the target named is T1, Proteasome subunit beta type-10 (Mus musculus, UniProt O35955).
T1 sequence (O35955 whole entry): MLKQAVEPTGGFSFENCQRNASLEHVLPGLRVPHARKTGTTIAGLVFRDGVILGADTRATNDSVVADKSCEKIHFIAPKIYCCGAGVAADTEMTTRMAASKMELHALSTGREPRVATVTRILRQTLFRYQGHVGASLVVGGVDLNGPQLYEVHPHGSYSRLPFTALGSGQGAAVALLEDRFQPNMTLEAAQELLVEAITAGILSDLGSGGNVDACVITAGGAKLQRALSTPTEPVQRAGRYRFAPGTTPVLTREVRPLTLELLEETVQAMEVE
Briefly: Inhibition of MECL1 in mouse A20 cells by ELISA. Type of series: cell-based. In short, it runs like this:
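Mouse A20 B-cell lymphoma cell lysate (1 mg/mL, hypotonic 20 mM Tris pH 8, 5 mM EDTA) treated with serially diluted compound for 1 h at 25 °C. Then 5 μM biotinylated active-site probe for 2 h at 25 °C, guanidine denaturation and streptavidin bead capture. Subunit-specific antibody and HRP chemiluminescence, signal normalized to protein, IC50 from percent activity versus DMSO controls.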

The target of series [2] is Proteasome subunit beta type-2 (Mus musculus, UniProt Q9R1P3). Briefly: Inhibition of 20S proteosome beta 2 in mouse A20 cells by ELISA. Type of series: cell-based.
Series [3] has as its system PBMC. Kind of series: Antiinflammatory activity in human PBMC assessed as reduction in LPS-stimulated TNF-alpha expression at 250 nM preincubated for 1 hr followed by LPS stimulation measured after 24 hrs by ELISA. In kind it is functional, cell-based. An outline of the steps:
(§1)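 Cryopreserved healthy-donor PBMC in RPMI 1640 with 5% heat-inactivated FBS, 250 000 cells/well. Compound (0.1% DMSO final) for 1 h at 37 °C, 5% CO2, then 4 washes with medium. Stimulated with 1 μg/mL LPS for 24 h; supernatant TNFα, IL-6 and IL-12/23p40 by electrochemiluminescent immunoassay. Mean level relative to DMSO controls, n = 6.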
(In general: ELISA stands for enzyme-linked immunosorbent assay.)

In series [4] the test system is PBMC. Briefly: Antiinflammatory activity in human PBMC assessed as reduction in LPS-stimulated IL-6 expression at 250 nM preincubated for 1 hr followed by LPS stimulation measured after 24 hrs by ELISA. Type of series: functional, cell-based. In short, it runs like this: as §1
Series [5] relates to PBMC. Kind of series: Antiinflammatory activity in human PBMC assessed as reduction in LPS-stimulated p40 subunit of […] expression at 250 nM preincubated for 1 hr followed by LPS stimulation measured after 24 hrs by ELISA. Type of series: functional, cell-based. An outline of the steps:
as §1

The test system of series [6] is PBMC. Kind of series: Antiinflammatory activity in human PBMC assessed as reduction in anti-CD3/CD28 antibody-stimulated IFN-gamma expression at 250 nM preincubated for 1 hr followed by anti-CD3/CD28 antibody stimulation measured after 24 hrs in presence of KZR-504 by ELISA. In kind it is functional, cell-based. An outline of the steps: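 Healthy-donor PBMC, thawed from cryopreservation, 250 000 cells/well in RPMI 1640/5% FBS. Pretreated 1 h at 37 °C with compound alone or combined (0.1% DMSO final), washed 4 times, then stimulated 24 h with anti-CD3 and anti-CD28 antibodies. TNFα and IFNγ in supernatants by electrochemiluminescent ELISA; expressed relative to DMSO-treated controls (n = 6).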

Series [7] in a line: Half life in Balb/c mouse at 2 mg/kg, iv. The following applies: in vivo. In kind it is ADME, organism-based. In short, it runs like this:
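Female BALB/c mice aged 7−8 weeks, given 2 mg/kg iv in 25% PEG300/WFI. Cardiac blood taken at 2, 5, 10, 20, 30, 60 and 120 min postdose into sodium heparin and processed to plasma (n = 3/time point). Proteins precipitated with acetonitrile; drug measured by LC−MS/MS. Noncompartmental analysis of mean concentrations at nominal times and target doses.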

Series [8] deals with PBMC. Kind of series: Antiinflammatory activity in human PBMC assessed as reduction in LPS-stimulated TNF-alpha expression at 125 nM preincubated for 1 hr followed by LPS stimulation measured after 24 hrs by ELISA. In kind it is functional, cell-based. An outline of the steps:
as §1

The subject of series [9] is PBMC. Kind of series: Antiinflammatory activity in human PBMC assessed as reduction in LPS-stimulated IL-6 expression at 125 nM preincubated for 1 hr followed by LPS stimulation measured after 24 hrs by ELISA. In kind it is functional, cell-based. An outline of the steps: as §1
In series [10] the test system is Mus musculus. Kind of series: In vivo inhibition of MECL-1 in Balb/c mouse splenocytes at 20 mg/kg, iv followed by dosing repeat on day 6, 8, 11, 13 and 15 and measured on 1 hr post last dose. In kind it is functional, organism-based. In short, it runs like this:
(§2)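 BALB/c mice dosed iv bolus in 10% sulfobutyl ether−β-cyclodextrin/10 mM sodium citrate pH 3.5; tissues taken 1 h after administration. Splenocytes strained and red cells lysed; kidney frozen, then bead-homogenized. Hypotonic lysate (20 mM Tris pH 8, 5 mM EDTA) at 1 mg/mL (spleen) or 5 mg/mL (kidney) run in the ProCISE active-site ELISA. Background-subtracted, protein-normalized activity relative to vehicle animals; n = 3.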

Series [11] deals with Mus musculus. Briefly: In vivo inhibition of MECL-1 in Balb/c mouse splenocytes at 20 mg/kg, iv followed by dosing repeat on day 6, 8, 11, 13 and 15 and co-treated with 5 mg/kg, iv KZR-504 and measured on 1 hr post last dose. Type of series: functional, organism-based. In short, it runs like this: as §2
The nature of series [12]: Toxicity in Balb/c mouse assessed as change in body weight at 20 mg/kg, iv followed by dosing repeat on day 6, 8, 11, 13 and 15 and measured until day 18. The following applies: in vivo. In kind it is organism-based.
Series [13] has as its target T2, Proteasome subunit beta type-9 (Homo sapiens) (UniProt P28065).
T2 sequence (whole entry): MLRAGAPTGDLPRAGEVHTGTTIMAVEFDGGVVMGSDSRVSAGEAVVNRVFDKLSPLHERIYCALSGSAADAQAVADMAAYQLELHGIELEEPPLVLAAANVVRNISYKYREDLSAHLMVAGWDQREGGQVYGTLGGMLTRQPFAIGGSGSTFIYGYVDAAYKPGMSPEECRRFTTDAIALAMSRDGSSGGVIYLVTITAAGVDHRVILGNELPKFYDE
Briefly: Inhibition of LMP2 in human PBMC at 125 nM by ELISA.

The target of series [14] is T2, Proteasome subunit beta type-9 (Homo sapiens). Kind of series: Inhibition of LMP2 in human PBMC at 125 nM in presence of KZR-504 by ELISA.
Series [15] is described as follows: Toxicity in Balb/c mouse assessed as change in body weight at 20 mg/kg, iv followed by dosing repeat on day 6, 8, 11, 13 and 15 and co-treated with 5 mg/kg, iv KZR-504 and measured until day 18. In kind it is organism-based. The following applies: in vivo.
Series [16] is described as follows: Toxicity in Balb/c mouse assessed as effect on cage-side observations at 20 mg/kg, iv followed by dosing repeat on day 6, 8, 11, 13 and 15 and co-treated with 5 mg/kg, iv KZR-504 and measured until day 18. Type of series: organism-based. The following applies: in vivo.

Chain of Proteasome subunit beta type-2 (Q9R1P3 whole entry): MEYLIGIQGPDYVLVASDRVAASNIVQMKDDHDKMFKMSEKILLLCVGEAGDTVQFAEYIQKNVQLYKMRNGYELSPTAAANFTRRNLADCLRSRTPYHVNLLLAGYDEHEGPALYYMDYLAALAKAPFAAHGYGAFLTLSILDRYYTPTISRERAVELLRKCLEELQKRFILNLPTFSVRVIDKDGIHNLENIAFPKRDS

As a reminder, the IC50 is the concentration at which inhibition is half-maximal. High values mean weaker potency in that assay, low ones greater potency in that assay. For the compound `COc1ccc([C@@H](O)[C@H](NC(=O)[C@H](C)NC(=O)CN2CCOCC2)C(=O)N[C@@H](CC2=CCCC2)C(=O)[C@@]2(C)CO2)cc1` [ZETOMIPZOMIB], the IC50 stood at 522 nM in [1] and 857 nM in [2]. The outcome in series [3], in series [4] and in series [5] was Active.

For the compound `Cc1ccc(CC[C@H](NC(=O)[C@H](Cc2ccccc2)NC(=O)[C@H](CC(C)C)NC(=O)CN2CCCCCC2)C(=O)[C@@]2(C)CO2)cc1`, the concentration for half-maximal inhibition (IC50) worked out at 305 nM in [1] and 573 nM in series [2]. For the same compound, the outcome in series [3], in series [4], in series [5] and in [6] was inactive.

A word on the half-life: it is the time needed for the level to fall by half in the phase considered. A lower half-life goes with rapid decline. `COc1ccc(C[C@H](NC(=O)[C@@H](C)NC(=O)[C@H]2CC[C@H](O)CC2)C(=O)N[C@@H](CC2=CCCC2)C(=O)[C@@]2(C)CO2)cc1` returned a half-life in series [7] below 7 min. Also, the result in series [8] and in [9] was inactive. The inhibition result in series [10], in series [11], in series [13] and in series [14] was “Active” each time. For the same compound, the Activity entry in series [12], in [15] and in series [16] was “Non-Toxic” throughout.
